In assay [1] the target is Tyrosine-protein kinase BTK (Homo sapiens) (UniProt Q06187). Put plainly: Residual activity of BTK at 1 uM by microplate scintillation counting.
For assay [2], the target named is CDK9/cyclin T1 (Homo sapiens) (UniProt O60563+P50750). Put plainly: Residual activity of CDK9/Cyclin T at 0.1 uM by microplate scintillation counting. It counts as protein-complex assay.
The target in assay [3] is T1, Eukaryotic elongation factor 2 kinase (Homo sapiens) (UniProt O00418).
T1 sequence (whole entry): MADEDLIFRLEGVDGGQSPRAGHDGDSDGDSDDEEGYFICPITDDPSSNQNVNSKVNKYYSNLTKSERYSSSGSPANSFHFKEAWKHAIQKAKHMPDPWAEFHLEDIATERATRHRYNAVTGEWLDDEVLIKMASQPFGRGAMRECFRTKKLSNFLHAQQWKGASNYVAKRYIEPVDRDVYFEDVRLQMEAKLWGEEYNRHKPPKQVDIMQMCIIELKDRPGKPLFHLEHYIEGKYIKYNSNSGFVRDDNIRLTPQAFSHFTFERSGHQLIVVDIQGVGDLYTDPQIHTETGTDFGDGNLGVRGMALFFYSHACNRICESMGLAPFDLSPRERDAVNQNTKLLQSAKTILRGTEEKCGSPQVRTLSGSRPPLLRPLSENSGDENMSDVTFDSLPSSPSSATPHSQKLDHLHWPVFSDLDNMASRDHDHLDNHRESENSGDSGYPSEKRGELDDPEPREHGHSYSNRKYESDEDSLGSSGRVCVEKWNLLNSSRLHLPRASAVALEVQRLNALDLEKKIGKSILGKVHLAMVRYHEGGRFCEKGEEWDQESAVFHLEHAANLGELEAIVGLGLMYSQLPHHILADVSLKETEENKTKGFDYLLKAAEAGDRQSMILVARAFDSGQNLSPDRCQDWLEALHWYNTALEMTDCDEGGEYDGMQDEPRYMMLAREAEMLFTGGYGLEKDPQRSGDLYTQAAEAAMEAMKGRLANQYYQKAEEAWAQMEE
As to the kind of experiment: Residual activity of EEF2K at 1 uM by microplate scintillation counting.

The target of assay [4] is Tyrosine-protein kinase Lyn (Homo sapiens) (UniProt P07948). Put plainly: Residual activity of LYN at 10 uM by microplate scintillation counting.
In assay [5] the target is T2, Serine/threonine-protein kinase DCLK2 (Homo sapiens) (UniProt Q8N568).
T2 sequence (whole entry): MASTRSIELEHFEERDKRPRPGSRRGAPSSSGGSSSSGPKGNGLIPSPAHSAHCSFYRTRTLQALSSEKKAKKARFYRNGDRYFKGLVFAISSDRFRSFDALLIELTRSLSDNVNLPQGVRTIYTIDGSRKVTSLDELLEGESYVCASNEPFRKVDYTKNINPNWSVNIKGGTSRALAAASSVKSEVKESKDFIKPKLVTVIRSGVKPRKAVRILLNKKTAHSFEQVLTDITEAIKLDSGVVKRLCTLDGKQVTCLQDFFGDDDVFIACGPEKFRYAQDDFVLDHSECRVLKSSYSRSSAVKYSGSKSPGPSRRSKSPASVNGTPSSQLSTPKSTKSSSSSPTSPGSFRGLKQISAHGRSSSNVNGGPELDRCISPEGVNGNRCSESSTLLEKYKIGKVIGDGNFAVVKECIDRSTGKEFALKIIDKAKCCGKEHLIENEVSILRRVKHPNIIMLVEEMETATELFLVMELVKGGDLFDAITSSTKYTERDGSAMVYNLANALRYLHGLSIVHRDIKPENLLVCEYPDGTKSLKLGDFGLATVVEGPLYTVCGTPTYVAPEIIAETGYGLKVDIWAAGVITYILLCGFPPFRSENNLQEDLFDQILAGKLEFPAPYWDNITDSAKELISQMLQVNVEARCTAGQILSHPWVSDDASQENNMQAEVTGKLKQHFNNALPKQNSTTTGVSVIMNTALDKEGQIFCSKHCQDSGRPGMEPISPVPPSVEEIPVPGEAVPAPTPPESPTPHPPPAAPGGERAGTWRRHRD
As to the kind of experiment: Residual activity of DCAMKL2 at 1 uM by microplate scintillation counting.

Assay [6] deals with T3, Inhibitor of nuclear factor kappa-B kinase subunit beta (Homo sapiens) (UniProt O14920).
T3 sequence (whole entry): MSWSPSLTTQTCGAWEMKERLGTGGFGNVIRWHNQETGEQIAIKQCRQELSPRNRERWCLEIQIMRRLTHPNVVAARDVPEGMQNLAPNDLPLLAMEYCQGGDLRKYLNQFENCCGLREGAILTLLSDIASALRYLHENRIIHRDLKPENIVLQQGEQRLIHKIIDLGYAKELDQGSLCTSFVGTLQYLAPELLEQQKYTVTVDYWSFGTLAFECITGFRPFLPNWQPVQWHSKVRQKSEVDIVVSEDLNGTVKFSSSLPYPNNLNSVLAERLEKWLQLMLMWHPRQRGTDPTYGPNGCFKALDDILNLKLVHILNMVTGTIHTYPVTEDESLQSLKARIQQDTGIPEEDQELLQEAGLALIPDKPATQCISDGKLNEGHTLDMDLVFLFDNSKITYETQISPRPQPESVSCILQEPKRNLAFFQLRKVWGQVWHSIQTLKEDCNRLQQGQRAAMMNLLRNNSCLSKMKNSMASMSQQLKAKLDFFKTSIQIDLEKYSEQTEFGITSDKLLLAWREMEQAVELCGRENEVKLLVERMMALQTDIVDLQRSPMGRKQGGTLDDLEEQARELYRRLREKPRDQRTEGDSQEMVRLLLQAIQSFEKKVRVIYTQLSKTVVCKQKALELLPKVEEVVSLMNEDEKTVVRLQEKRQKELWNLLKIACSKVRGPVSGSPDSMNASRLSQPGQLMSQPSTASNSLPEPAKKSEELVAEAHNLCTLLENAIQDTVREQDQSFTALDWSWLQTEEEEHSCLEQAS
Put plainly: Residual activity of IKK-beta at 10 uM by microplate scintillation counting.

Assay [7] addresses Serine/threonine-protein kinase N1 (Homo sapiens) (UniProt Q16512). Put plainly: Residual activity of PRK1 at 0.1 uM by microplate scintillation counting.
The target in another assay is Angiopoietin-1 receptor (Homo sapiens, UniProt Q02763). As to the kind of experiment: Inhibition of TIE2 in human HCT116 cells by cellular phosphorylation assay. In kind it is cell-based, HCT-116. The method, boiled down:
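TIE2 autophosphorylation in cells expressing the receptor. Compound was applied, cells were stimulated, then lysed with phosphoprotein levels preserved. Phosphorylation was quantified by sandwich ELISA with a receptor-specific capture antibody and anti-phosphotyrosine antibody, relative to the stimulated high control.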

Assay [8] has as its target Protein kinase C alpha type (Homo sapiens) (UniProt P17252). As to the kind of experiment: Residual activity of PKCalpha at 0.1 uM by microplate scintillation counting.

A word on the residual activity: it is the signal under treatment as a percentage of the control signal. As usually defined, the EC50 is the midpoint of the concentration-response curve. A lower EC50 goes with higher potency in that assay.

Sequence of Tyrosine-protein kinase Lyn (Homo sapiens) (P07948 2-512 limits assumed): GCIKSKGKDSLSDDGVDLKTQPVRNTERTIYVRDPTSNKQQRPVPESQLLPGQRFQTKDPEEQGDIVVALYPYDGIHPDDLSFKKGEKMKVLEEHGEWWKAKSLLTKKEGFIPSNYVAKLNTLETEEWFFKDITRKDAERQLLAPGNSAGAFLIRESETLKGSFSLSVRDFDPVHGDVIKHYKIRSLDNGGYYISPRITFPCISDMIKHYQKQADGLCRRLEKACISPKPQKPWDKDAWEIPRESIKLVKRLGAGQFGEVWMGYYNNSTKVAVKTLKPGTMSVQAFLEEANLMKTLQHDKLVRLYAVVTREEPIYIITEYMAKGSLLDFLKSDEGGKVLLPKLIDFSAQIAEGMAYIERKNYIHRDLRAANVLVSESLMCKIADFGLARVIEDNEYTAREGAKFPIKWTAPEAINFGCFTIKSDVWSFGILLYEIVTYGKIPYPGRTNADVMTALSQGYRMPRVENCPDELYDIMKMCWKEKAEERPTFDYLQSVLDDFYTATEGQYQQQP
Sequence of Serine/threonine-protein kinase N1 (Homo sapiens) (Q16512 2-942 limits assumed): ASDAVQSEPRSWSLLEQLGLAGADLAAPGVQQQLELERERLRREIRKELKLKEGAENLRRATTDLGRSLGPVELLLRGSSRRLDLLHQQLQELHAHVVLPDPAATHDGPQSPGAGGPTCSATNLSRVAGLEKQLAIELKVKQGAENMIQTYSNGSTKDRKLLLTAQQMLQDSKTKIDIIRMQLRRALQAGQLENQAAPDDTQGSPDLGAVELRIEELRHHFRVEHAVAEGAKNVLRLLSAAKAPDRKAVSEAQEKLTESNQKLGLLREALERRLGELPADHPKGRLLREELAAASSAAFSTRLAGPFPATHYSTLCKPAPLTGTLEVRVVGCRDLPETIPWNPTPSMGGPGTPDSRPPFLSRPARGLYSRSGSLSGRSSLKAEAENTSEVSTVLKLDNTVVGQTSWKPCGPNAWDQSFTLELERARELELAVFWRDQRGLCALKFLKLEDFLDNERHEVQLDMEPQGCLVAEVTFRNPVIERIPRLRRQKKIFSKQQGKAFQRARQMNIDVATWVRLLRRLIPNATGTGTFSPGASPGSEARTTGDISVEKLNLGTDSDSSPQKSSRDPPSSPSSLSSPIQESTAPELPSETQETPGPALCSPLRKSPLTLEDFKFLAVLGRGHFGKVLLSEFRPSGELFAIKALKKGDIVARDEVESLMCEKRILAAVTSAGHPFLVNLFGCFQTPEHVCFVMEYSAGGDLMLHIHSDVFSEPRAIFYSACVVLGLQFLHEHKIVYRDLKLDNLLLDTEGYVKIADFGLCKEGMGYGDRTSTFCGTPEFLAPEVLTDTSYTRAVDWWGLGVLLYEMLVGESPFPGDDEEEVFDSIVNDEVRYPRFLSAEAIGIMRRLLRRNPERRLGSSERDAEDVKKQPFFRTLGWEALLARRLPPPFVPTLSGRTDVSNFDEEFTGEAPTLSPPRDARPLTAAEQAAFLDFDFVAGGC
Sequence of Angiopoietin-1 receptor (Q02763 whole entry): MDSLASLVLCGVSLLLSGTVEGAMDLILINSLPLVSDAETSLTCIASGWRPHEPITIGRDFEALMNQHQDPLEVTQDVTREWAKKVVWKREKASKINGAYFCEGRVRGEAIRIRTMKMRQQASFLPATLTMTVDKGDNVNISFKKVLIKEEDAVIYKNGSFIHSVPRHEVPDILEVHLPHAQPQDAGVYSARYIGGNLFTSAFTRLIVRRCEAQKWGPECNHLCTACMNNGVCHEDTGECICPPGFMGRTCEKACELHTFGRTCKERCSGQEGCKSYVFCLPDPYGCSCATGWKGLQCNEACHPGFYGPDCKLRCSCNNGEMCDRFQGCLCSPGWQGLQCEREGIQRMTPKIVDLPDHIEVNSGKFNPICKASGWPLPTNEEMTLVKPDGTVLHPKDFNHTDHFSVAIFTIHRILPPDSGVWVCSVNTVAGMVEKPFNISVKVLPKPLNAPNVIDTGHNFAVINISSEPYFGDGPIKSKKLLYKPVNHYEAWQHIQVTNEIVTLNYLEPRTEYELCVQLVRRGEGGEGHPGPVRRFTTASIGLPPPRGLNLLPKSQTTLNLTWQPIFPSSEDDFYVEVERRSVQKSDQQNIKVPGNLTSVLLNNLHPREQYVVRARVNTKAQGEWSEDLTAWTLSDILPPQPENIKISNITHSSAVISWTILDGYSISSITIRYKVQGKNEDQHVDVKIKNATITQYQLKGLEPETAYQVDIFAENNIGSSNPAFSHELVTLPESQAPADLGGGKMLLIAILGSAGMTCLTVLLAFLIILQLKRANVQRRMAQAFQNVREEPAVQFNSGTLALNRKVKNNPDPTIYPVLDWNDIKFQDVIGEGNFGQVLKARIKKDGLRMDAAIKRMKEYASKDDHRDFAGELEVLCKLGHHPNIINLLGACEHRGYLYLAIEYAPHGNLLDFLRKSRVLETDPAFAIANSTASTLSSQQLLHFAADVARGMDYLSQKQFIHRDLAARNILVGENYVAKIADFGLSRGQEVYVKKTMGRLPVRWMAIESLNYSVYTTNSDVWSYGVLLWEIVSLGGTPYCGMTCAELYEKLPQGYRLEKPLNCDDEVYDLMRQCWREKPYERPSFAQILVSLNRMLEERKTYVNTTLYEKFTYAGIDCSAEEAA
Sequence of Tyrosine-protein kinase BTK (Homo sapiens) (Q06187 whole entry): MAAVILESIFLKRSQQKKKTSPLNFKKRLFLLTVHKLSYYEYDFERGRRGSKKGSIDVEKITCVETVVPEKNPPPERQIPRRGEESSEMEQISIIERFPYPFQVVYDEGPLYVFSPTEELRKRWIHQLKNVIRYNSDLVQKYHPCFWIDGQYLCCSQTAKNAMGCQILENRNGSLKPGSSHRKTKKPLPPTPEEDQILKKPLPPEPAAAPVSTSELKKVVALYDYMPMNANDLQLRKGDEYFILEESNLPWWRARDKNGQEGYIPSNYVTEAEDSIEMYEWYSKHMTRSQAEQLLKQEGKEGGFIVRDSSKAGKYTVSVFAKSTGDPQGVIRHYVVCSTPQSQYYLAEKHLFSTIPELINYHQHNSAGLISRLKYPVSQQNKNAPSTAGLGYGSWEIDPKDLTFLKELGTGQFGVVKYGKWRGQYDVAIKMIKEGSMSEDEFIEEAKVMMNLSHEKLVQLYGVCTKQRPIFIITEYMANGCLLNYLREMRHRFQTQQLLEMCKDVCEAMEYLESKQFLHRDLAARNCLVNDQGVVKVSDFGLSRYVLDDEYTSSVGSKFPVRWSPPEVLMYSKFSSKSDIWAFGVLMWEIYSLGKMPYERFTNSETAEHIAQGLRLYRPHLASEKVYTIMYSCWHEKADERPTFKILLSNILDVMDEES

Regarding `COc1cc2c(Oc3ccc(-c4nc5ccccc5s4)cc3F)ncnc2cc1OCCCN1CCN(C)CC1`, the residual activity in assay [1] is 114%; in assay [2], 91%; in [3] it was 90%; in [4] it was 36%; in [5], 76%; in assay [6] it was 116%. Further, the results for the residual activity in assay [7] and in assay [8] were 94% and 100%, respectively. This compound came in with an EC50 on Angiopoietin-1 receptor of 300 nM.
As to `COc1cc2c(Oc3ccc(-c4nc5ccccc5s4)cc3)ncnc2cc1OCCCN1CCN(C)CC1`, the residual activity in assay [1] stood at 124%; in [2], 101%; in assay [3], 82%; in assay [4], 112%; in [5], 80%; in [6], 109%. The residual activity in [7] was found to be 99%; in assay [8], 108%. At Angiopoietin-1 receptor, it took 540 nM to reach a half-maximal effect (EC50).
In the case of `COc1cc2c(Oc3ccc(-c4nc5ccccc5s4)cc3)ncnc2cc1OCCCN1CCCC1`, the residual activity turned out to be 163% in assay [1]; 94% in [2]; 86% in [3]; 142% in assay [4]; 71% in [5]; 135% in assay [6]. Also, the residual activity in assay [7] came to 96%; in [8], 137%. The compound also registered an EC50 on Angiopoietin-1 receptor of 140 nM.

Source of the values: ChEMBL document CHEMBL1152560, “Substituted 2-arylbenzothiazoles as kinase inhibitors: hit-to-lead optimization” (Bioorg Med Chem, 2009).
